Assay results taken from publication PMC6104635 (ACS chemical neuroscience, 2018).
Where a chain is given by its changes, count along the chain named. Where “and” joins values, the source holds several entries; their conditions need not be identical. Identical values can stand only once. Like-named read-outs stand apart in the source and are kept apart here. Values belong to the compound of their own block, whether it stands above or below them.

How the values were obtained:
[1] = molecular target: T1, human M5 (Homo sapiens, UniProt P08912); test: calcium mobilization assay, hM5-CHO cells, FDSS7000; type: cell-based
T1 sequence (P08912 1-532): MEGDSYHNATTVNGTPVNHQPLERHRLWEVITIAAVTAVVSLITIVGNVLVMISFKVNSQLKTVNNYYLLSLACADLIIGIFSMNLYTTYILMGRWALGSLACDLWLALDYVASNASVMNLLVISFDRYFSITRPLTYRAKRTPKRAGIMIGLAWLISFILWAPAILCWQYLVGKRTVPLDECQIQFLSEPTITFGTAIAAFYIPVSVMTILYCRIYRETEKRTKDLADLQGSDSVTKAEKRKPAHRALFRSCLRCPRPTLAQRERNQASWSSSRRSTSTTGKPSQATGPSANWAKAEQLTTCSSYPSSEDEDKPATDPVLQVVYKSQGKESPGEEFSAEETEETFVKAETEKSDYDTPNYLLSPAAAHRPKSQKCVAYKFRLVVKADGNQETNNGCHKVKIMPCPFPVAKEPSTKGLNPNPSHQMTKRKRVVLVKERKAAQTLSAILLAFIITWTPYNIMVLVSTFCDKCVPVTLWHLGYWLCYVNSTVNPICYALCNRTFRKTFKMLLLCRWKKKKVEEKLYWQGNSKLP
Procedure, shortened: (§1)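 CHO cells stably expressing human or rat M5 were grown in Ham's F-12 with 10% FBS, 20 mM HEPES and 500 μg/mL G418 (37 °C, 5% CO2), then plated at 20 000 cells/well without G418 the day before. Cells were loaded with 1.15 μM Fluo-4 AM for 45 min at 37 °C in HBSS, 20 mM HEPES and 2.5 mM probenecid. Test compound was given as a 10-point 1:3 series from 30 μM final for 2.5 min, then ACh EC20 for 1 min, with calcium read on FDSS7000. EC50 and efficacy came from a four-parameter logistic fit.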

[2] = molecular target: T2, rat M5 (Rattus norvegicus, UniProt P08911); test: calcium mobilization assay, rM5-CHO cells, FDSS7000; type: cell-based; details: functional calcium assay, n = 3
T2 sequence (P08911 1-531): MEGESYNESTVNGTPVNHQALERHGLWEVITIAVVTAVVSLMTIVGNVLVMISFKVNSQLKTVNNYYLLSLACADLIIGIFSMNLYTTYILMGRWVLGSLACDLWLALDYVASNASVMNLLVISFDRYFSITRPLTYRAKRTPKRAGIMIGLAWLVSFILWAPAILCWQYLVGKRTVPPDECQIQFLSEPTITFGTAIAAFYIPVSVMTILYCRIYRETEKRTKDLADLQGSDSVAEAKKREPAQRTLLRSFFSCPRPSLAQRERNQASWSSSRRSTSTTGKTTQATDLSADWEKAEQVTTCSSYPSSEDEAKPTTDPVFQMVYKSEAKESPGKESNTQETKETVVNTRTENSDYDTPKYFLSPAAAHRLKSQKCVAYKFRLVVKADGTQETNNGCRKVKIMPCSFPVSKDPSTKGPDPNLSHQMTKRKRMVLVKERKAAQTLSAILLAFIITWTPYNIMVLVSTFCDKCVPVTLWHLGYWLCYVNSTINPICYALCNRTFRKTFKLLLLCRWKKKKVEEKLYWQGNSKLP
Procedure, shortened: as §1

[3] = plasma protein binding, rat; type: in vitro ADME
[4] = plasma protein binding, human; type: in vitro ADME
[5] = brain homogenate binding, rat; type: in vitro ADME
[6] = hepatic microsomal intrinsic clearance, human; type: in vitro ADME; details: based on microsomal intrinsic clearance (CLint)
[7] = rat brain distribution; type: in vivo; details: male, Sprague-Dawley, brain and plasma
Procedure, shortened: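 Male Sprague–Dawley rats received a single IV or IP cassette dose of 0.20–0.25 mg/kg, with n = 1 animal per cassette. Vehicle was ethanol/PEG400/DMSO, with excipient levels adjusted for solubility, at 0.5 mL/kg iv or 3 mL/kg ip. Plasma and brain were sampled nonserially and quantified by LC-MS/MS (positive ESI, MRM).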

[8] = metabolite identification in rat hepatic microsomes; type: in vitro ADME; details: rat and human hepatic microsomes, result in words
Procedure, shortened: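 Test compound was incubated with rat hepatic microsomes, run alongside human microsomes. Metabolite structures were proposed from LC-UV/MSn data, and major metabolites were assigned by relative peak areas.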

[9] = molecular target: T3, human M1 (Homo sapiens, UniProt P11229); test: mAChR selectivity, PAM activity at human M1; type: cell-based
T3 sequence (P11229 1-460): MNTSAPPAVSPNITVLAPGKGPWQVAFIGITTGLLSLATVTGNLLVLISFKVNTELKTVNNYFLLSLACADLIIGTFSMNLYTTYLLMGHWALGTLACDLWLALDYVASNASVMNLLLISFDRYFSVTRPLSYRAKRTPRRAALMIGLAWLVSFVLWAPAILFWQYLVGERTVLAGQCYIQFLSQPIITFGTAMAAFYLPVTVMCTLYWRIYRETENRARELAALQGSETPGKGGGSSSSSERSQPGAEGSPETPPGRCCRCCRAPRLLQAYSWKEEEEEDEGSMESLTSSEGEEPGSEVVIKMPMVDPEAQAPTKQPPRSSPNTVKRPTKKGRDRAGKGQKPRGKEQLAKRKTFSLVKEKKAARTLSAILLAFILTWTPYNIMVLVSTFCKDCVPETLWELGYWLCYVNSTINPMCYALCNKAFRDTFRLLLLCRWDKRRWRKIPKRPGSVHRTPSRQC

[10] = molecular target: T4, human M2 (Homo sapiens, UniProt P08172); test: mAChR selectivity, PAM activity at human M2; type: cell-based; details: result in words
T4 sequence (P08172 1-466): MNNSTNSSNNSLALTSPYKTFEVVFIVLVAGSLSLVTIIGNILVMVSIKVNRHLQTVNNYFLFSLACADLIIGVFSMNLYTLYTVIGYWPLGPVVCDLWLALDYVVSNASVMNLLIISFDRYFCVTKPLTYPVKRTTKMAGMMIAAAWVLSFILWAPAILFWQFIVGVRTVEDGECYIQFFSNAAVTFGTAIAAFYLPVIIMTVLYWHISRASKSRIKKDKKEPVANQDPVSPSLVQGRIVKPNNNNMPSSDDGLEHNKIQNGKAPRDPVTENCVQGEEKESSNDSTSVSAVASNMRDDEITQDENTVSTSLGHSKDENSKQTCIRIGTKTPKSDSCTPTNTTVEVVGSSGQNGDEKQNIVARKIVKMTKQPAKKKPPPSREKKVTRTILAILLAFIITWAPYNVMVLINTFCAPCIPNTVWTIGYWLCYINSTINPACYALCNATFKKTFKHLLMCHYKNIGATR

[11] = molecular target: human M3 (Homo sapiens, UniProt P20309); test: mAChR selectivity, PAM activity at human M3; type: cell-based
human M3, sequence (P20309 whole entry): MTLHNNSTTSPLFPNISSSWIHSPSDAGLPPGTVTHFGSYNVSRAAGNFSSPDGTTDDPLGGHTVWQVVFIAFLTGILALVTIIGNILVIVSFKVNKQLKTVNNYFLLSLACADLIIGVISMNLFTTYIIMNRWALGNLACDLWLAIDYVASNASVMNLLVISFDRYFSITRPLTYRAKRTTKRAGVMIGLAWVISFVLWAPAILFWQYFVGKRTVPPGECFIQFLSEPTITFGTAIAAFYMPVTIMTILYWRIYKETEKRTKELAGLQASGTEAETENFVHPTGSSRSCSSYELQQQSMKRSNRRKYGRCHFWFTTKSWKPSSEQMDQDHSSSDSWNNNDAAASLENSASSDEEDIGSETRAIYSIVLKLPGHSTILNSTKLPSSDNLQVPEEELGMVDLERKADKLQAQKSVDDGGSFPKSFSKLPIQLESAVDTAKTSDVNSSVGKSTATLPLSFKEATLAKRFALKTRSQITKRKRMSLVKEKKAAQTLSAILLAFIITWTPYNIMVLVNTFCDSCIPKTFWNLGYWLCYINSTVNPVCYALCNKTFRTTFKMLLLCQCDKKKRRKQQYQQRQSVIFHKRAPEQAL

[12] = molecular target: T5, human M4 (Homo sapiens, UniProt P08173); test: mAChR selectivity, PAM activity at human M4; type: cell-based; details: result in words
T5 sequence (P08173 1-479): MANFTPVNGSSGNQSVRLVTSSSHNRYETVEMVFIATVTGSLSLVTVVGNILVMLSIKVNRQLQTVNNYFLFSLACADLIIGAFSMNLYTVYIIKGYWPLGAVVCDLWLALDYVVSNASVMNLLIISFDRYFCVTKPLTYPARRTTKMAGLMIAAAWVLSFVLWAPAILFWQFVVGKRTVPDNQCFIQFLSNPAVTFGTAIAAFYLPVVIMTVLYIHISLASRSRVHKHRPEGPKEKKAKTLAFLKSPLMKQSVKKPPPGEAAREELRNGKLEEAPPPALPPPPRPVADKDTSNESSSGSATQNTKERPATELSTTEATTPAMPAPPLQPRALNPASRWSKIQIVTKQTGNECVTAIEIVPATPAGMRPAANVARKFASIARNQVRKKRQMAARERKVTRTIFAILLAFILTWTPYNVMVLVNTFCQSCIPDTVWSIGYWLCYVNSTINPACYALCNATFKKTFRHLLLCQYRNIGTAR

[13] = molecular target: T6, rat M1 (Rattus norvegicus, UniProt P08482); test: mAChR selectivity, PAM activity at rat M1; type: cell-based
T6 sequence (P08482 1-460): T3 sequence (P11229 1-460) with A5V, T254S, P309S, R320K, A337G, I413V

[14] = molecular target: T7, rat M2 (Rattus norvegicus, UniProt P10980); test: mAChR selectivity, PAM activity at rat M2; type: cell-based; details: result in words
T7 sequence (P10980 1-466): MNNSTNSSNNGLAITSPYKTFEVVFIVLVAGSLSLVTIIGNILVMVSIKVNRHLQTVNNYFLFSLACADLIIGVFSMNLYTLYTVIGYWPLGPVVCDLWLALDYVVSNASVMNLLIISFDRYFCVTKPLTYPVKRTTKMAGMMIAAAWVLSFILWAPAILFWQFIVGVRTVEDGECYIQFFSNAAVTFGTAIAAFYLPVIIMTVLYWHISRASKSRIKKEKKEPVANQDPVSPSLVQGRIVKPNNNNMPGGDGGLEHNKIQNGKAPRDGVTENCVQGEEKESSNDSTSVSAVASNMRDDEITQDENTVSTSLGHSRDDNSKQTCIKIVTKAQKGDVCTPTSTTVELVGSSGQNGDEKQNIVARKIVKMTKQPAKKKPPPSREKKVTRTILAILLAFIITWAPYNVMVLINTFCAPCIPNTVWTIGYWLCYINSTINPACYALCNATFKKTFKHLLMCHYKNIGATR

[15] = molecular target: rat M3 (Rattus norvegicus, UniProt P08483); test: mAChR selectivity, PAM activity at rat M3; type: cell-based
rat M3, sequence (P08483 whole entry): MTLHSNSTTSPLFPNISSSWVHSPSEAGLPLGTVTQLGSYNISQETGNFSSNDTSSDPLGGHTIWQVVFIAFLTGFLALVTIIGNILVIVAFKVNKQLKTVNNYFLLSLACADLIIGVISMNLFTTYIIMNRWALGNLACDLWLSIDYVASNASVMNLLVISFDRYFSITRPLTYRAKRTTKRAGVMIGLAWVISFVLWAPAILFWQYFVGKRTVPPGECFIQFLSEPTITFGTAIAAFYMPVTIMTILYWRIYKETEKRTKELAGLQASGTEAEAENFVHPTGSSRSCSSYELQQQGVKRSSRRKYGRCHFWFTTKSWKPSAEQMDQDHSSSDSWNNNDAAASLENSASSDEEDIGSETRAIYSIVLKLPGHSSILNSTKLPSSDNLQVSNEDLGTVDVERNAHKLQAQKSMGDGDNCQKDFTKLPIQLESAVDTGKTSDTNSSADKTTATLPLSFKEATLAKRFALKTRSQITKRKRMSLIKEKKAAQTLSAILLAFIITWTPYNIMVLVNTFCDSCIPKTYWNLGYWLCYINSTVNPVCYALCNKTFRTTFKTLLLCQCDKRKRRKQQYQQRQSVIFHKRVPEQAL

[16] = molecular target: T8, rat M4 (Rattus norvegicus, UniProt P08485); test: mAChR selectivity, PAM activity at rat M4; type: cell-based
T8 sequence (P08485 1-478): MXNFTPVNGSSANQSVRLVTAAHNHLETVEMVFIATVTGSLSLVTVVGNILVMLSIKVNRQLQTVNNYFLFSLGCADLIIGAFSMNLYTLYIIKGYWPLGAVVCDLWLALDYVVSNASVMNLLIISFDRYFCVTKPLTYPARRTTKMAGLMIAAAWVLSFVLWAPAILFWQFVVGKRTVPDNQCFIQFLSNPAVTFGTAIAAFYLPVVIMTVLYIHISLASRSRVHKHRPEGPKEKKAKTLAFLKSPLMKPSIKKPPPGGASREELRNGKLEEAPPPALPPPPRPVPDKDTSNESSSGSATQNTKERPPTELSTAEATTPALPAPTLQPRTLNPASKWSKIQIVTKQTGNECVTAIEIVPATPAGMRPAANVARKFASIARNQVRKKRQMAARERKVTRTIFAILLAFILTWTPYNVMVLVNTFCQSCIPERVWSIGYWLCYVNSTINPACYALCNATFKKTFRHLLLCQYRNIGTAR

[17] = system: hM5; details: read-out: hM5 EC50; 96 well-format FlexStation II, initial optimization; cited from earlier work
[18] = PAM, functional calcium assay, n = 3

EC50 ([1]; hM5 EC50, PAM, functional calcium assay, n = 3): 0.481 µM
EC50 ([1]; hM5 pEC50 ± SEM, PAM, functional calcium assay, n = 3): 0.457 µM
rM5 % ACh Max ([2]; PAM): 63% ± 3%
EC50 ([2]; rM5 EC50, PAM): 0.409 µM
EC50 ([2]; rM5 pEC50 ± SEM, PAM): 0.38 µM
fraction unbound [3]: 0.043
fraction unbound [4]: 0.019
fraction unbound [5]: 0.017
predicted hepatic clearance CLhep, human [6]: 20.8 mL/min/kg
Kp [7]: 0.17
Kp uu [7]: 0.07
metabolism in MetID studies [8]: extensive oxidative metabolism
SMILES: CCN(C(=O)C1CCN(S(=O)(=O)c2ccc3[nH]ncc3c2)CC1)[C@@H]1CCc2ccccc21 [Compound 8, N-Ethyl-N-[(1R)-indan-1-yl]-1-(1H-indazol-5-ylsulfonyl)-piperidine-4-carboxamide]

hM5 % ACh Max [1, 18]: 74 % ACh Max and 74±6 % ACh Max
hM5 pEC50 ± SEM [1, 18]: 7.46±0.15
increase in M5 PAM potency relative to 18a ([1]; hM5): > 10 fold
EC50 ([1]; read-out: hM5 EC50, PAM, functional calcium assay, n = 3): 0.041 µM
rM5 % ACh Max ([2]; PAM): 76 % ACh Max and 76 ± 7 % ACh Max
rM5 pEC50 ± SEM ([2]; PAM): 7.13 ± 0.04
EC50 ([2]; read-out: rM5 EC50, PAM): 0.074 µM
selectivity for M5 versus M1 ([9]; M5-preferring PAM): 20 fold
human M1 % ACh Max ([9]; PAM activity): 67 % ACh Max
EC50 ([9]; read-out: human M1 EC50, PAM activity): 1.03 µM
human M2 PAM activity [10]: inactive
selectivity for M5 versus M3 ([11]; M5-preferring PAM): 10 fold
human M3 % ACh Max ([11]; PAM activity): 71 % ACh Max
EC50 ([11]; read-out: human M3 EC50, PAM activity): 0.466 µM
human M4 PAM activity [12]: inactive
rat M1 % ACh Max [13]: 69 % ACh Max
EC50 ([13]; read-out: rat M1 EC50): 0.904 µM
rat M2 PAM activity [14]: inactive
rat M3 % ACh Max [15]: 51 % ACh Max
EC50 ([15]; read-out: rat M3 EC50): 0.772 µM
rat M4 % ACh Max [16]: 49 % ACh Max
EC50 ([16]; read-out: rat M4 EC50): 3.91 µM
SMILES: CCCN(C(=O)C1CCN(S(=O)(=O)c2ccc3[nH]ncc3c2)CC1)[C@@H]1CCc2c(F)cccc21 [Compound 18g]

rightward shift in M5 PAM potency ([1]; FDSS7000 versus FlexStation II conditions): ~ 5 fold
EC50 ([1]; hM5 EC50, PAM, 384-well FDSS7000): 1.1 µM
SMILES: CCN(Cc1ccccc1C(F)(F)F)C(=O)C1CCN(S(=O)(=O)c2ccc3[nH]ncc3c2)CC1 [ML380, 1-((1H-indazol-5-yl)sulfonyl)-N-ethyl-N-(2-(trifluoromethyl)benzyl)piperidine-4-carboxamide, reference compound]
EC50 [17]: 0.19 µM
